In publication PMC6698915 (Cancer chemotherapy and pharmacology, 2015):

Experiments:
[1] = test system: patients with advanced solid tumors; assay: Adverse events; assay type: in vivo, human
[2] = Plasma pharmacokinetics of buparlisib, non-compartmental analysis; assay type: in vivo, human; details: oral; for AUC(0-t) / Cmax / Tmax: human, plasma; for AUC(0-t): AUC0–8 h
Outline: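 Patients on either platinum/taxane schedule received the oral PI3K-inhibitor test compound at 50 to 100 mg/day. Plasma was sampled on cycle 1/day 1 at 0, 15, 30 and 60 min and at 2, 3, 4.5, 6 and 8 h, plus day 8 pre-dose (taken as 168 h). Non-compartmental analysis: Cmax and Tmax observed; AUClast by linear trapezoidal rule; terminal rate constant by regression of the log-linear terminal phase.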

[3] = test system: class IA PI3K paralogues (p110α, β, and δ); details: cited from earlier work
[4] = test system: patients with advanced solid tumors; assay: Phase Ib 3 + 3 dose escalation: DLT, MTD and recommended phase II dose; assay type: in vivo, human
[5] = Group 1 (n = 16 subjects), with carboplatin + paclitaxel q21 days
[6] = Group 2 (n = 14 subjects), with carboplatin + weekly paclitaxel q28 days
[7] = 50 mg, Group 1, 50 mg, n = 6, cycle 1/day 1, mean
[8] = 50 mg, Group 2, 50 mg, n = 4, cycle 1/day 1, mean
[9] = 80 mg, Group 1, 80 mg, n = 3, cycle 1/day 1, mean
[10] = 80 mg, Group 2, 80 mg, n = 6, cycle 1/day 1, mean
[11] = 100 mg, Group 1, 100 mg, n = 7, cycle 1/day 1, mean
[12] = 100 mg, Group 2, 100 mg, n = 4, cycle 1/day 1, mean

Nc1cc(C(F)(F)F)c(-c2cc(N3CCOCC3)nc(N3CCOCC3)n2)cn1 [buparlisib]
ALT and/or AST elevation, any grade [1, 5]: 9 (56) n (%)
ALT and/or AST elevation, ≥Grade 3 [1, 5]: 2 (13) n (%)
Alkaline phosphatase, increased, any grade [1, 5]: 14 (88) n (%)
Alkaline phosphatase, increased, ≥Grade 3 [1, 5]: 2 (13) n (%)
Alopecia, any grade [1, 5]: 14 (88) n (%)
Anemia, any grade [1, 5]: 13 (81) n (%)
Anemia, ≥Grade 3 [1, 5]: 2 (13) n (%)
Anorexia, any grade [1, 5]: 13 (81) n (%)
Anorexia, ≥Grade 3 [1, 5]: 1 (6) n (%)
Anxiety, any grade [1, 5]: 6 (38) n (%)
Anxiety, ≥Grade 3 [1, 5]: 0 n (%)
Arthralgia, any grade [1, 5]: 13 (81) n (%)
Arthralgia, ≥Grade 3 [1, 5]: 1 (6) n (%)
Constipation, any grade [1, 5]: 11 (69) n (%)
Constipation, ≥Grade 3 [1, 5]: 0 n (%)
Cough, any grade [1, 5]: 9 (56) n (%)
Cough, ≥Grade 3 [1, 5]: 0 n (%)
Depressed mood, any grade [1, 5]: 6 (38) n (%)
Depressed mood, ≥Grade 3 [1, 5]: 1 (6) n (%)
Diarrhea, any grade [1, 5]: 14 (88) n (%)
Diarrhea, ≥Grade 3 [1, 5]: 1 (6) n (%)
Dizziness, any grade [1, 5]: 10 (63) n (%)
Dizziness, ≥Grade 3 [1, 5]: 0 n (%)
Dyspnea, any grade [1, 5]: 11 (69) n (%)
Dyspnea, ≥Grade 3 [1, 5]: 0 n (%)
Fatigue, any grade [1, 5]: 14 (88) n (%)
Fatigue, ≥Grade 3 [1, 5]: 1 (6) n (%)
Hypercholesterolemia, any grade [1, 5]: 7 (44) n (%)
Hypercholesterolemia, ≥Grade 3 [1, 5]: 0 n (%)
Hyperglycemia, any grade [1, 5]: 15 (94) n (%)
Hyperglycemia, ≥Grade 3 [1, 5]: 2 (13) n (%)
Hypertension, any grade [1, 5]: 6 (38) n (%)
Hypertension, ≥Grade 3 [1, 5]: 0 n (%)
Hypertriglyceridemia, any grade [1, 5]: 7 (44) n (%)
Hypertriglyceridemia, ≥Grade 3 [1, 5]: 0 n (%)
Hypoalbuminemia, any grade [1, 5]: 14 (88) n (%)
Hypoalbuminemia, ≥Grade 3 [1, 5]: 0 n (%)
Hypocalcemia, any grade [1, 5]: 6 (38) n (%)
Hypocalcemia, ≥Grade 3 [1, 5]: 1 (6) n (%)
Hypomagnesemia, any grade [1, 5]: 10 (63) n (%)
Hypomagnesemia, ≥Grade 3 [1, 5]: 0 n (%)
Hyponatremia, any grade [1, 5]: 8 (50) n (%)
Hyponatremia, ≥Grade 3 [1, 5]: 3 (19) n (%)
Hypophosphatemia, any grade [1, 5]: 2 (13) n (%)
Hypophosphatemia, ≥Grade 3 [1, 5]: 2 (13) n (%)
INR, increased, any grade [1, 5]: 6 (38) n (%)
INR, increased, ≥Grade 3 [1, 5]: 0 n (%)
Leukopenia, any grade [1, 5]: 12 (75) n (%)
Leukopenia, ≥Grade 3 [1, 5]: 2 (13) n (%)
Lymphopenia, any grade [1, 5]: 12 (75) n (%)
Lymphopenia, ≥Grade 3 [1, 5]: 12 (75) n (%)
Mucositis, oral, any grade [1, 5]: 6 (38) n (%)
Mucositis, oral, ≥Grade 3 [1, 5]: 0 n (%)
Myalgia, any grade [1, 5]: 11 (69) n (%)
Myalgia, ≥Grade 3 [1, 5]: 1 n (%)
Nausea, any grade [1, 5]: 12 (75) n (%)
Nausea, ≥Grade 3 [1, 5]: 0 n (%)
Neuropathy, sensory, any grade [1, 5]: 7 (44) n (%)
Neuropathy, sensory, ≥Grade 3 [1, 5]: 1 (6) n (%)
Neutropenia, any grade [1, 5]: 4 (25) n (%)
Neutropenia, ≥Grade 3 [1, 5]: 2 (13) n (%)
Rash, skin toxicity, any grade [1, 5]: 13 (81) n (%)
Rash, skin toxicity, ≥Grade 3 [1, 5]: 0 n (%)
Thrombocytopenia, any grade [1, 5]: 13 (81) n (%)
Thrombocytopenia, ≥Grade 3 [1, 5]: 3 (19) n (%)
incidence rate of ≥grade 3 leukopenia ([1]; Group 2): 64%
incidence rate of ≥grade 3 neutropenia ([1]; Group 2): 79%
ALT and/or AST elevation, any grade [1, 6]: 6 (43) n (%)
ALT and/or AST elevation, ≥Grade 3 [1, 6]: 1 (7) n (%)
Alkaline phosphatase, elevated, any grade [1, 6]: 5 (36) n (%)
Alkaline phosphatase, elevated, ≥Grade 3 [1, 6]: 1 (7) n (%)
Alopecia, any grade [1, 6]: 11 (79) n (%)
Anemia, any grade [1, 6]: 14 (100) n (%)
Anemia, ≥Grade 3 [1, 6]: 1 (7) n (%)
Anorexia, any grade [1, 6]: 9 (64) n (%)
Anorexia, ≥Grade 3 [1, 6]: 0 n (%)
Anxiety, any grade [1, 6]: 5 (36) n (%)
Anxiety, ≥Grade 3 [1, 6]: 0 n (%)
Arthralgia, any grade [1, 6]: 7 (50) n (%)
Arthralgia, ≥Grade 3 [1, 6]: 0 n (%)
Constipation, any grade [1, 6]: 8 (57) n (%)
Constipation, ≥Grade 3 [1, 6]: 0 n (%)
Cough, any grade [1, 6]: 8 (57) n (%)
Cough, ≥Grade 3 [1, 6]: 0 n (%)
Diarrhea, any grade [1, 6]: 7 (50) n (%)
Diarrhea, ≥Grade 3 [1, 6]: 0 n (%)
Dyspepsia, any grade [1, 6]: 6 (43) n (%)
Dyspepsia, ≥Grade 3 [1, 6]: 0 n (%)
Fatigue, any grade [1, 6]: 11 (79) n (%)
Fatigue, ≥Grade 3 [1, 6]: 2 (14) n (%)
Hypercholesterolemia, any grade [1, 6]: 9 (64) n (%)
Hypercholesterolemia, ≥Grade 3 [1, 6]: 0 n (%)
Hyperglycemia, any grade [1, 6]: 14 (100) n (%)
Hyperglycemia, ≥Grade 3 [1, 6]: 0 n (%)
Hypertension, any grade [1, 6]: 6 (43) n (%)
Hypertension, ≥Grade 3 [1, 6]: 0 n (%)
Hypertriglyceridemia, any grade [1, 6]: 8 (57) n (%)
Hypertriglyceridemia, ≥Grade 3 [1, 6]: 1 (7) n (%)
Hypoalbuminemia, any grade [1, 6]: 13 (93) n (%)
Hypoalbuminemia, ≥Grade 3 [1, 6]: 0 n (%)
Hypocalcemia, any grade [1, 6]: 5 (36) n (%)
Hypocalcemia, ≥Grade 3 [1, 6]: 0 n (%)
Hypokalemia, any grade [1, 6]: 5 (36) n (%)
Hypokalemia, ≥Grade 3 [1, 6]: 1 (7) n (%)
Hypomagnesemia, any grade [1, 6]: 7 (50) n (%)
Hypomagnesemia, ≥Grade 3 [1, 6]: 0 n (%)
Hyponatremia, any grade [1, 6]: 6 (43) n (%)
Hyponatremia, ≥Grade 3 [1, 6]: 0 n (%)
Leukopenia, any grade [1, 6]: 14 (100) n (%)
Leukopenia, ≥Grade 3 [1, 6]: 9 (64) n (%)
Lymphopenia, any grade [1, 6]: 7 (50) n (%)
Lymphopenia, ≥Grade 3 [1, 6]: 7 (50) n (%)
Mucositis, oral, any grade [1, 6]: 5 (36) n (%)
Mucositis, oral, ≥Grade 3 [1, 6]: 2 (14) n (%)
Myalgia, any grade [1, 6]: 5 (36) n (%)
Myalgia, ≥Grade 3 [1, 6]: 0 n (%)
Nausea, any grade [1, 6]: 10 (71) n (%)
Nausea, ≥Grade 3 [1, 6]: 0 n (%)
Neuropathy, sensory, any grade [1, 6]: 5 (36) n (%)
Neuropathy, sensory, ≥Grade 3 [1, 6]: 0 n (%)
Neutropenia, any grade [1, 6]: 13 (93) n (%)
Neutropenia, ≥Grade 3 [1, 6]: 11 (79) n (%)
Pain, not otherwise specified, any grade [1, 6]: 5 (36) n (%)
Pain, not otherwise specified, ≥Grade 3 [1, 6]: 0 n (%)
Rash, skin toxicity, any grade [1, 6]: 8 (57) n (%)
Rash, skin toxicity, ≥Grade 3 [1, 6]: 0 n (%)
Thrombocytopenia, any grade [1, 6]: 13 (93) n (%)
Thrombocytopenia, ≥Grade 3 [1, 6]: 0 n (%)
febrile neutropenia ([1]; both groups): no episodes of febrile neutropenia
treatment-related deaths ([1]; both groups): no treatment-related deaths
AUC(0-t) [2, 7]: 1.22 µg·h/mL
AUC(0-t) [2, 8]: 1.52 µg·h/mL
Cmax [2, 7]: 0.285 µg/mL
Cmax [2, 8]: 0.399 µg/mL
Tmax [2, 7]: 4.83 h
Tmax [2, 8]: 2.13 h
AUC(0-t) [2, 9]: 2.55 µg·h/mL
AUC(0-t) [2, 10]: 1.97 µg·h/mL
Cmax [2, 10]: 0.555 µg/mL
Tmax [2, 9]: 3.67 h
Tmax [2, 10]: 2.08 h
AUC(0-t) [2, 11]: 3.46 µg·h/mL
AUC(0-t) [2, 12]: 3.41 µg·h/mL
Cmax [2, 11]: 0.933 µg/mL
Cmax [2, 12]: 0.96 µg/mL
Tmax [2, 11]: 1.71 h
Tmax [2, 12]: 2.38 h
plasma exposure to buparlisib versus dose ([2]; 50 to 100 mg, with carboplatin + paclitaxel, Groups 1 and 2): dose-related increases in plasma exposure
inhibition of class IA PI3K paralogues [3]: potently inhibits
DLTs ([4]; Group 1, DL2 buparlisib 80 mg/day, three patients): no DLTs
DLTs ([4]; Group 1, DL3 buparlisib 100 mg/day, six evaluable subjects): no DLTs
DLT description ([4]; Group 1, dose level 1, 50 mg/day, NSCLC, 50 F): Grade 3 alkaline phosphatase elevation
MTD for buparlisib ([4]; Group 1: carboplatin AUC 5 + paclitaxel 175 mg/m^2 day 1, 21-day cycle, pegfilgrastim): 100 mg/day
phase II recommended dose of buparlisib ([4]; Group 1 regimen): 100 mg/day
DLTs ([4]; Group 2, DL1 buparlisib 50 mg/day, three patients): no DLTs
DLTs ([4]; Group 2, DL2 buparlisib 80 mg/day, first three patients): no DLTs
subjects who completed cycle 1 without DLT ([4]; Group 2, DL2 buparlisib 80 mg/day, six enrolled): five of six
DLT description ([4]; Group 2, dose level 3, 100 mg/day, NPC, 50 M): Grade 3 uncomplicated neutropenia >7 days
DLT description ([4]; Group 2, dose level 3, 100 mg/day, thyroid cancer, 61 F): Grade 3 uncomplicated neutropenia with grade 2 thrombocytopenia >7 days
MTD for buparlisib ([4]; Group 2: carboplatin AUC 5 day 1 + paclitaxel 80 mg/m^2 days 1, 8, 15, 28-day cycle, no growth factor): 80 mg/day
phase II recommended dose of buparlisib ([4]; Group 2 regimen): 80 mg/day
